Each block holds one compound with its values, some of them ahead of it.
How the values were obtained:
[1] = biological target: T1, Angiotensin-converting enzyme (Rattus norvegicus) (UniProt P47820); assay: Compound was tested for plasma inhibition of Angiotensin I converting enzyme activity in the conscious rat. Expressed as Inhibition of AI pressor response at 6 hr at a dose of 14.3 mg/kg po; format: organism-based; parameters: dose 14.3 mg/kg
T1 sequence (whole entry): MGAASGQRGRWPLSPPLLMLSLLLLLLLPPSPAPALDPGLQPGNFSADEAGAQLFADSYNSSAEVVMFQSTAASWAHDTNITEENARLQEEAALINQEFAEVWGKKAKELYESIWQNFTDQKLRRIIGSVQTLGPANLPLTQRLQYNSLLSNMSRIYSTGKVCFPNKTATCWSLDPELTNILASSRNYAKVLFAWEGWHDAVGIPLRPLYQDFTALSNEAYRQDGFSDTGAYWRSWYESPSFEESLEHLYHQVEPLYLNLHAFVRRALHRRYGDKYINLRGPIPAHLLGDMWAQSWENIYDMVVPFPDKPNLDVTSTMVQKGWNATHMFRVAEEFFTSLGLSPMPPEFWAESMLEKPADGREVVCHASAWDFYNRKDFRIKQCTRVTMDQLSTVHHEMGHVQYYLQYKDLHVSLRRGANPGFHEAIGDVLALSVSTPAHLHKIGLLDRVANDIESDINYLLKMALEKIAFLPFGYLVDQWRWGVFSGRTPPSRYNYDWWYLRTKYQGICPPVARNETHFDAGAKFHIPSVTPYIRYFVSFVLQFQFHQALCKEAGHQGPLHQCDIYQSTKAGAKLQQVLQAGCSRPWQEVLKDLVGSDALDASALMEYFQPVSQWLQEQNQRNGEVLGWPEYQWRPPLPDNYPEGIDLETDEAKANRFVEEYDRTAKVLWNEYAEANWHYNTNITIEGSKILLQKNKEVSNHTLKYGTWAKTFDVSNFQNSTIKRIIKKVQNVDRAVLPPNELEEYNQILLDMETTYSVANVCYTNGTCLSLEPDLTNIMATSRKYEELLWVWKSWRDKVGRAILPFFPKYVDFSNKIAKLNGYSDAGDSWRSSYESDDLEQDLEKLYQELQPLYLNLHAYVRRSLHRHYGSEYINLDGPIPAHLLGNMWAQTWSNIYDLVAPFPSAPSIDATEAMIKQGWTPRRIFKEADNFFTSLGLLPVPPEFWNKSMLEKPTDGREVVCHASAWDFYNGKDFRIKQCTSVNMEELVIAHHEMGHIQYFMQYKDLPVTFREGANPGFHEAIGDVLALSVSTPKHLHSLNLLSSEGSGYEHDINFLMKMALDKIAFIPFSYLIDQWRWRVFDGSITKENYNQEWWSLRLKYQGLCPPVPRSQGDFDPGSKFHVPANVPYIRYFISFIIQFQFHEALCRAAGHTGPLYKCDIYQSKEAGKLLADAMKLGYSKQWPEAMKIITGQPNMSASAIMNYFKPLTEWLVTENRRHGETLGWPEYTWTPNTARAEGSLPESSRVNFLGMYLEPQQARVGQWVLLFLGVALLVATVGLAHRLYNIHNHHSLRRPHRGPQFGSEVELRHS
How it was run: (§1)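 Male conscious normotensive Sprague-Dawley rats (275-390 g), prepared under methohexital sodium (75 mg/kg ip) with femoral arterial and venous catheters. The next day, pressor responses to three angiotensin-I challenges (300 ng/kg iv) were recorded. Compound was then given orally and angiotensin-I challenges were repeated at set times. Percent inhibition is relative to the mean of the three baseline responses.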

[2] = biological target: T1, Angiotensin-converting enzyme (Rattus norvegicus); assay: Compound was tested for plasma inhibition of Angiotensin I converting enzyme activity in the conscious rat. Expressed as Inhibition of AI pressor response at 1 hr at a dose of 14.3 mg/kg po; format: organism-based; parameters: dose 14.3 mg/kg
How it was run: (§2)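 Male conscious normotensive Sprague-Dawley rats (275-390 g), given femoral arterial and venous catheters under methohexital sodium (75 mg/kg ip) anesthesia. Next day, pressor responses to three angiotensin-I challenges (300 ng/kg iv) recorded by direct arterial pressure. Compound then dosed orally, and AI challenge repeated at set times. Each post-dose response compared with the mean of the three baseline responses, giving % inhibition.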

[3] = biological target: T1, Angiotensin-converting enzyme (Rattus norvegicus); assay: Compound was tested for plasma inhibition of Angiotensin I converting enzyme activity in the conscious rat. Expressed as Inhibition of AI pressor response at 4 hr at a dose of 14.3 mg/kg po; format: organism-based; parameters: dose 14.3 mg/kg; how it was run: as §1
[4] = biological target: T1, Angiotensin-converting enzyme (Rattus norvegicus); assay: Compound was tested for plasma inhibition of Angiotensin I converting enzyme activity in the conscious rat. Expressed as Inhibition of AI pressor response at 2 hr at a dose of 14.3 mg/kg po; format: organism-based; parameters: dose 14.3 mg/kg; how it was run: as §2
Rattus norvegicus [5] = assay: Plasma ANF Concentration in the Conscious Rat at a dose of 14.3(po)mg/kg at 1 h; format: functional
How it was run: (§3)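 Male Sprague-Dawley rats (275-390 g), catheterized in femoral artery and vein under ketamine (150 mg/kg)/acepromazine, tethered and recovered 24 h, studied conscious. Continuous iv rat ANF(99-126) infusion at 450 ng/kg/min for 5 h; baseline blood at 60 min, then oral dosing, sampling at 30-240 min.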

Rattus norvegicus [6] = assay: Plasma ANF Concentration in the Conscious Rat at a dose of 14.3(po)mg/kg at 2 h; format: functional; how it was run: as §3
Rattus norvegicus [7] = assay: Plasma ANF Concentration in the Conscious Rat at a dose of 14.3(po)mg/kg at 4 h; format: functional; how it was run: as §3
Rattus norvegicus [8] = assay: Plasma ANF Concentration in the Conscious Rat at a dose of 14.3(po)mg/kg at 0.5 h; format: functional; how it was run: as §3
[9] = biological target: T1, Angiotensin-converting enzyme (Rattus norvegicus); assay: Compound was tested for plasma inhibition of Angiotensin I converting enzyme activity in the conscious rat. Expressed as Inhibition of AI pressor response at 2 hr at a dose of 12.1 mg/kg po; format: organism-based; parameters: dose 12.1 mg/kg; how it was run: as §2
[10] = biological target: T1, Angiotensin-converting enzyme (Rattus norvegicus); assay: Compound was tested for plasma inhibition of Angiotensin I converting enzyme activity in the conscious rat. Expressed as Inhibition of AI pressor response at 6 hr at a dose of 12.1 mg/kg po; format: organism-based; parameters: dose 12.1 mg/kg; how it was run: as §1
[11] = biological target: T1, Angiotensin-converting enzyme (Rattus norvegicus); assay: Compound was tested for plasma inhibition of Angiotensin I converting enzyme activity in the conscious rat. Expressed as Inhibition of AI pressor response at 1 hr at a dose of 12.1 mg/kg po; format: organism-based; parameters: dose 12.1 mg/kg; how it was run: as §2
[12] = biological target: T1, Angiotensin-converting enzyme (Rattus norvegicus); assay: Compound was tested for plasma inhibition of Angiotensin I converting enzyme activity in the conscious rat. Expressed as Inhibition of AI pressor response at 4 hr at a dose of 12.1 mg/kg po; format: organism-based; parameters: dose 12.1 mg/kg; how it was run: as §2
[13] = biological target: T1, Angiotensin-converting enzyme (Rattus norvegicus); assay: Compound was tested for plasma inhibition of Angiotensin I converting enzyme activity in the conscious rat. Expressed as Inhibition of AI pressor response at 6 hr at a dose of 14.5 mg/kg po; format: organism-based; parameters: dose 14.5 mg/kg; how it was run: as §1
[14] = biological target: T1, Angiotensin-converting enzyme (Rattus norvegicus); assay: Compound was tested for plasma inhibition of Angiotensin I converting enzyme activity in the conscious rat. Expressed as Inhibition of AI pressor response at 1 hr at a dose of 14.5 mg/kg po; format: organism-based; parameters: dose 14.5 mg/kg; how it was run: as §2
[15] = biological target: T1, Angiotensin-converting enzyme (Rattus norvegicus); assay: Compound was tested for plasma inhibition of Angiotensin I converting enzyme activity in the conscious rat. Expressed as Inhibition of AI pressor response at 4 hr at a dose of 14.5 mg/kg po; format: organism-based; parameters: dose 14.5 mg/kg; how it was run: as §1
[16] = biological target: T1, Angiotensin-converting enzyme (Rattus norvegicus); assay: Compound was tested for plasma inhibition of Angiotensin I converting enzyme activity in the conscious rat. Expressed as Inhibition of AI pressor response at 2 hr at a dose of 14.5 mg/kg po; format: organism-based; parameters: dose 14.5 mg/kg; how it was run: as §2
[17] = biological target: T1, Angiotensin-converting enzyme (Rattus norvegicus); assay: Compound was tested for plasma inhibition of Angiotensin I converting enzyme activity in the conscious rat. Expressed as Inhibition of AI pressor response at 6 hr at a dose of 14.4 mg/kg po; format: organism-based; parameters: dose 14.4 mg/kg; how it was run: as §1
[18] = biological target: T1, Angiotensin-converting enzyme (Rattus norvegicus); assay: Compound was tested for plasma inhibition of Angiotensin I converting enzyme activity in the conscious rat. Expressed as Inhibition of AI pressor response at 1 hr at a dose of 14.4 mg/kg po; format: organism-based; parameters: dose 14.4 mg/kg; how it was run: as §2
[19] = biological target: T1, Angiotensin-converting enzyme (Rattus norvegicus); assay: Compound was tested for plasma inhibition of Angiotensin I converting enzyme activity in the conscious rat. Expressed as Inhibition of AI pressor response at 4 hr at a dose of 14.4 mg/kg po; format: organism-based; parameters: dose 14.4 mg/kg; how it was run: as §1
[20] = biological target: T1, Angiotensin-converting enzyme (Rattus norvegicus); assay: Compound was tested for plasma inhibition of Angiotensin I converting enzyme activity in the conscious rat. Expressed as Inhibition of AI pressor response at 2 hr at a dose of 14.4 mg/kg po; format: organism-based; parameters: dose 14.4 mg/kg; how it was run: as §2
[21] = biological target: T1, Angiotensin-converting enzyme (Rattus norvegicus); assay: Compound was tested for plasma inhibition of Angiotensin I converting enzyme activity in the conscious rat. Expressed as Inhibition of AI pressor response at 2 hr at a dose of 11.7 mg/kg po; format: organism-based; parameters: dose 11.7 mg/kg; how it was run: as §2
[22] = biological target: T1, Angiotensin-converting enzyme (Rattus norvegicus); assay: Compound was tested for plasma inhibition of Angiotensin I converting enzyme activity in the conscious rat. Expressed as Inhibition of AI pressor response at 6 hr at a dose of 11.7 mg/kg po; format: organism-based; parameters: dose 11.7 mg/kg; how it was run: as §1
[23] = biological target: T1, Angiotensin-converting enzyme (Rattus norvegicus); assay: Compound was tested for plasma inhibition of Angiotensin I converting enzyme activity in the conscious rat. Expressed as Inhibition of AI pressor response at 4 hr at a dose of 11.7 mg/kg po; format: organism-based; parameters: dose 11.7 mg/kg; how it was run: as §2
Rattus norvegicus [24] = assay: Plasma ANF Concentration in the Conscious Rat at a dose of 11.7(po)mg/kg at 1 h; format: functional
How it was run: (§4)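 Male Sprague-Dawley rats (275-390 g) received femoral artery and vein catheters under ketamine (150 mg/kg)/acepromazine and recovered for 24 h, tethered, before study conscious. ratANF(99-126) was infused at 450 ng/kg/min iv for 5 h. Baseline blood was drawn at 60 min into the infusion, then compound was given po.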

Rattus norvegicus [25] = assay: Plasma ANF Concentration in the Conscious Rat at a dose of 11.7(po)mg/kg at 2 h; format: functional; how it was run: as §4
Rattus norvegicus [26] = assay: Plasma ANF Concentration in the Conscious Rat at a dose of 11.7(po)mg/kg at 4 h; format: functional; how it was run: as §4
Rattus norvegicus [27] = assay: Plasma ANF Concentration in the Conscious Rat at a dose of 11.7(po)mg/kg at 0.5 h; format: functional; how it was run: as §4
[28] = biological target: T1, Angiotensin-converting enzyme (Rattus norvegicus); assay: Compound was tested for plasma inhibition of Angiotensin I converting enzyme activity in the conscious rat. Expressed as Inhibition of AI pressor response at 1 hr at a dose of 11.7 mg/kg po; format: organism-based; parameters: dose 11.7 mg/kg; how it was run: as §2

Compound: CCOC(=O)[C@H](Cc1ccc(OC(=O)c2ccncc2)cc1)NC(=O)C1(NC(=O)[C@H](SC(C)=O)C(C)C)CCCC1
inhibition [1]: 55%
inhibition [2]: 79%
inhibition [3]: 70%
inhibition [4]: 75%
Control (Rattus norvegicus [5]): 193%
Control (Rattus norvegicus [6]): 183%
Control (Rattus norvegicus [7]): 159%
Control (Rattus norvegicus [8]): 165%

Compound: CCOC(=O)CC(=O)Oc1ccc(C[C@H](NC(=O)C2(NC(=O)[C@H](SC(C)=O)C(C)C)CCCC2)C(=O)OCC)cc1
inhibition [13]: 73%
inhibition [14]: 88%
inhibition [15]: 82%
inhibition [16]: 78%

Compound: COC(=O)[C@H](Cc1ccc(OC)cc1)NC(=O)C1(NC(=O)[C@H](SC(C)=O)C(C)C)CCCC1
inhibition [21]: 90%
inhibition [22]: 78%
inhibition [23]: 87%
Control (Rattus norvegicus [24]): 337%
Control (Rattus norvegicus [25]): 263%
Control (Rattus norvegicus [26]): 342%
Control (Rattus norvegicus [27]): 279%
inhibition [28]: 97%

Second part, the compound after the results:

inhibition [9]: 85%
inhibition [10]: 78%
inhibition [11]: 67%
inhibition [12]: 81%
Compound: CC(=O)S[C@@H](C(=O)NC1(C(=O)N[C@@H](Cc2ccc(O)cc2)C(=O)OC(C)C)CCCC1)C(C)C

inhibition [13]: 12%
inhibition [14]: 57%
inhibition [15]: 34%
inhibition [16]: 53%
Compound: CCCCOC(=O)[C@H](Cc1ccc(O)cc1)NC(=O)C1(NC(=O)[C@H](SC(=O)CN2CCOCC2)C(C)C)CCCC1

inhibition [17]: 26%
inhibition [18]: 65%
inhibition [19]: 50%
inhibition [20]: 55%
Compound: CCCCOC(=O)[C@H](Cc1ccc(O)cc1)NC(=O)C1(NC(=O)[C@H](SC(=O)CN2CCCCC2)C(C)C)CCCC1

— ChEMBL document CHEMBL1129264, “Mercaptoacyl dipeptides as orally active dual inhibitors of angiotensin-converting enzyme and neutral endopeptidase” (1996)
